# Source: PubChem BioAssay (The Scripps Research Institute Molecular Screening Center)
# MBD2 DNA inh – inhibitors of human MBD2 binding to methylated oligonucleotide; 0.31% of 370,000 active; Q9UBB5; TR-FRET; inhibition, % at 4.4 µM; in the data active = inhibition above about 13%
# TDP2 absorb – blocks human TDP2 phosphodiesterase activity; AID 720702; recombinant TDP2, T5PNP hydrolysis, p-nitrophenol absorbance 415 nm; 0.34% of 370,000 active; O95551; inhibition, % at 12.8 µM;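 active = inhibition above the mean of all tested compounds plus 3 SD, set per campaign, cut at about 25% in these data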;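 note: 0% = DMSO with enzyme and 100% = buffer with substrate but no TDP2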
#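 Material: recombinant human TDP2; quantity: TDP2 enzyme at 120 nM final; medium: Tris-HCl pH 7.5 with MgCl2; compound: single concentration, 12.8 µM nominal, with 1% DMSO; incubation: 2 h enzyme incubation at 37 °C; signal: epi absorbance; measure: percent inhibition; benchmarks: high control without enzyme, low control DMSO plus TDP2; repeats: singlicate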
# LEDGF integ inh – blocks HIV-1 LEDGF/p75-dependent DNA integration; TR-FRET IN-LEDGF/p75 DNA integration, Eu/Cy5; inhibition, % at 3.7 µM; 0.64% of 370,000 active; AID 743269;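 active = inhibition above the screen-wide mean plus 3 SD, cut at about 13% in these data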;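 note: signal is the Cy5 over europium emission ratio at 671 and 618 nm; 0% = plate median of compound wells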
# Rin1 Abl inh – blocks binding of human Rin1 to Abl; P00519+Q13671; TR-FRET Rin1/Abl binding, biochemical; inhibition, % at 7.35 µM; 0.4% of 360,000 active; in the data active = inhibition above about 5%, passing the limit was not always enough
# UHRF1 MBD2 ctr – human UHRF1 methylated DNA binding inhibitors; Q96T88; UHRF1 binding to methylated oligo, TR-FRET; inhibition, % at 4.4 µM; 0.75% of 370,000 active; in the data active = inhibition above about 21%;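 note: UHRF1 SRA domain binding a hemimethylated CpG hairpin DNA probe; 0% = median of test compound wells and 100% = reference inhibitor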
# Target sequence (Q96T88 whole entry, looked up, the tested form may be a part): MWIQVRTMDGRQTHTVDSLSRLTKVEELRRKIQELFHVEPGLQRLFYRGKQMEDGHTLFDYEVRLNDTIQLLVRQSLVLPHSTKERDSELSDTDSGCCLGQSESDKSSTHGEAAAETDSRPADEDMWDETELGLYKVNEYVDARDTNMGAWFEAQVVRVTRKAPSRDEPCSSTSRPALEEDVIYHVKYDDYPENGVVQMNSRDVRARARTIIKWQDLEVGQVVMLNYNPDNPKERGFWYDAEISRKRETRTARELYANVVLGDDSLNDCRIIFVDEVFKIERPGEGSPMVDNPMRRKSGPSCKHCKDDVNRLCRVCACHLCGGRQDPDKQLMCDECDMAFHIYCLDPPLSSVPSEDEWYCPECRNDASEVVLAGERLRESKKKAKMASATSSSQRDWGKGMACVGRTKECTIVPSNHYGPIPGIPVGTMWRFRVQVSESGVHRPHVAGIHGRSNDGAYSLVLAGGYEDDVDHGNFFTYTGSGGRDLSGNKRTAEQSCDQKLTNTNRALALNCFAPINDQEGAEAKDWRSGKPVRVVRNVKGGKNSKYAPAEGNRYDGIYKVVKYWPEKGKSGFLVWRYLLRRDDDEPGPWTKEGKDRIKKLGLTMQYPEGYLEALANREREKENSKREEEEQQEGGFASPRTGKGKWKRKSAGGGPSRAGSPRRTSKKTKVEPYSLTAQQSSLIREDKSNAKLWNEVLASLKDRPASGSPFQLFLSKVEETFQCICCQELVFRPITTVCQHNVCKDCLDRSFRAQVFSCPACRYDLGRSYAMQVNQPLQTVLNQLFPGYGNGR
# Rin1 Abl conf – Rin1-Abl interaction inhibition confirmation. shares compounds with Rin1 Abl inh. TR-FRET Rin1-Abl binding, purified proteins. inhibition, % at 7.35 µM. 49% of 1,300 active. AID 602124
# GFP quencher – counter-screen for Rin1-Abl inhibitors: GFP fluorescence quenchers; 8.5% of 1,300 active; shares compounds with Rin1 Abl inh; inhibitors/quenchers counterscreen; inhibition, % at 6.75 µM; AID 602125;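 note: ABL1-eGFP fusion protein alone without its partner RIN1-SBP; 0% = protein with vehicle and 100% = wells lacking protein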
# GFP quench DR – GFP fluorescence interference dose response | shares compounds with Rin1 Abl inh | GFP fluorescence interference/quenching counterscreen | IC50, µM | 230 tested, under 10 active; call rule not given here;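 note: ABL1-eGFP fusion protein alone without its RIN1 binding partner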
# The depositor's hits bear a star; nt = no result shown. Most compounds without a hit are left out; they make up all but 1.9% or so of the library. Cut-off read from the data, not from the text of the source, unless noted: active = inhibition above about 6.5%; inactive = the rest.
SMILES,MBD2 DNA inh,TDP2 absorb,LEDGF integ inh,Rin1 Abl inh,UHRF1 MBD2 ctr,Rin1 Abl conf,GFP quencher,others
CN(CCc1ccccc1)C(=O)c1ccc(NC(=O)Cc2ccc(NC(=O)C3CCN(C(=O)C4CC4)CC3)cc2)cc1,-1,-10,-4,13*,-3,15*,-4,
N#Cc1ccsc1NC(=O)CN1CCN(c2ccc(O)cc2)CC1,2,-5,3,10*,1,-1,0,
C[C@H]1COc2cc(Br)ccc2S(=O)(=O)N1Cc1cn(Cc2ccc(Br)cc2)nn1,3,1,-3,nt,-1,nt,nt,
CCOC(=O)CC[C@H]1CC[C@]2(CCCN(C(=O)c3ccccc3)C2)O1,0,-5,-1,nt,-1,nt,nt,
O=c1[nH]cnc2c1C(c1ccccc1)c1c(nc[nH]c1=O)O2,-1,4,1,23*,1,44*,0,GFP quench DR=>68
COC(=O)c1sccc1NC(=O)COc1ccccc1Cl,-2,9,2,7.4*,-4,-2,1,
CCN(CC)C(=O)CC[C@H]1CC[C@]2(CCCN(Cc3ccc(Br)cc3)C2)O1,0,0,3,nt,3,nt,nt,
COC(=O)c1ccc(COC(=O)c2ccc(-n3cnnn3)cc2)o1,0,3,0,23*,-3,20*,-1,GFP quench DR=>67
NC(=O)COC(=O)CCCSc1nc2ccccc2s1,0,9,7,11*,-1,11*,1,
CC1=Nc2ccccc2NC(=O)C1Sc1nnc(C)s1 (configuration not stated),6,2,2,6.4*,1,3,1,
OC[C@@H]1CN(Cc2ccc(-c3ccccc3)cc2)C[C@H](n2cnc3c(NCc4ccco4)ncnc32)O1,-3,2,5,10*,-1,6.7*,-1,
CCN(CC)CCCNC(=O)C1c2ccccc2Oc2ccccc21,2,3,2,5.0*,0,1,-1,
CN(Cc1ccccc1)C(=O)c1ccc2sc([C@H]3C[C@H](O)[C@@H](CO)O3)nc2c1,2,-2,-2,0,2,nt,nt,
CCc1ccc(S(=O)(=O)/N=C2\C=C(NS(=O)(=O)c3ccccc3)C(=O)c3ccccc32)cc1,-13,18,11,0,-2,nt,nt,
O=C1CCC[C@H]2C[C@H](NCCc3ccncc3)CC[C@]23CCCN13,1,0,-1,nt,-3,nt,nt,
COc1cc(CNCCc2ccc(F)cc2)ccc1OCc1ccc(Cl)nc1,5,-14,2,12*,7,11*,1,
CCCCNC(=O)C1(C)CCCCCN1Cc1cccc2c(OC)cc(C(=O)OCC)cc12 (configuration not stated),1,1,-4,6.9*,0,-2,1,
O=C(COc1ccc(Cl)cc1Cl)OCC(=O)c1ccc[nH]1,-1,-1,1,3,0,nt,nt,
COC(=O)[C@]12C[C@H](CC(=O)N3CCOCC3)C(=O)N(CCC3=CCCCC3)C1=C[C@H](C1CCCC1)O[C@@H]2C,-4,6,-3,nt,0,nt,nt,
Cc1cc(C2C(C#N)=C(N)OC3=C2C(=O)CCC3)c(C)s1 (configuration not stated),-2,1,-1,-4,-1,nt,nt,
OCC1OC(n2cnc3c(NCCc4ccccc4)ncnc32)C(O)C1O (configuration not stated),2,0,-2,1,-1,nt,nt,
Cc1c[nH]c2cccc(-c3c(Cl)cccc3Cl)c12,5,-11,-3,nt,3,nt,nt,
O=C(NCCc1ccc(F)cc1)c1cc2ccccn2n1,-7,0,1,nt,1,nt,nt,
CCC(Oc1ccccc1)C(=O)Nc1ccc(S(=O)(=O)Nc2cc(C)on2)cc1 (configuration not stated),2,-1,1,1,4,nt,nt,
O=C(CN1CCN(CN2C(=O)NC3(CCCCCC3)C2=O)CC1)Nc1ccc(F)cc1,-2,2,-7,-3,1,nt,nt,
SMILES,MBD2 DNA inh,TDP2 absorb,LEDGF integ inh,Rin1 Abl inh,UHRF1 MBD2 ctr,Rin1 Abl conf,GFP quencher,others
CC(C)(C)N(Cc1cn(Cc2ccccc2)nn1)S(=O)(=O)c1ccc(F)cc1Br,1,10,1,nt,-4,nt,nt,
Cc1nc(Nc2cccc(O)c2)c2c3c(sc2n1)CCC3,-2,5,6,46*,-3,45*,-1,GFP quench DR=>68
CCCCCCCC[n+]1c(C)n(-c2ccccc2)c2ccc(NC(C)=O)cc21,3,0,0,5.0*,-1,6.7*,0,
O=C(NC1CCN(Cc2ccccc2)CC1)c1ccc2c(c1)[nH]c(=O)n2Cc1ccc(F)cc1,0,6,3,10*,1,13*,0,
COc1ccc(/C=N/NC(=O)COc2ccc(Cl)cc2Cl)cc1Cn1nc(C)cc1C,-1,6,-17,9.4*,2,1,1,
COc1cc(CCC(=O)Nc2ncc(C)s2)cc(OC)c1OC,-2,6,0,-1,-1,nt,nt,
O=C(COC(=O)c1ccccc1SCC(=O)N1CCCC1)NC1CCS(=O)(=O)C1 (configuration not stated),3,-14,0,-3,2,nt,nt,
CCNC(=S)NNC(=O)c1csc2c1CCC(C)C2 (configuration not stated),-3,7,1,-3,-1,nt,nt,
CC(C)C[C@@H](CNCC(=O)[C@H](C)NC(=O)c1[nH]cnc1C(=O)N[C@@H](C)CN)NC(=O)c1nc[nH]c1C(=O)N[C@@H](Cc1ccccc1)C(=O)O,-4,3,-5,-2,13,nt,nt,
